Laboratory results reported in ChEMBL document CHEMBL4819122, “Novel 4-(piperazin-1-yl)quinolin-2(1H)-one bearing thiazoles with antiproliferative activity through VEGFR-2-TK inhibition” (Bioorg Med Chem, 2021).
Calls of active or inactive are those of the source. The rule behind the calls is not given here.

What was measured:
[1] = system: HCT-116; test: Cytotoxicity against human HCT-116 assessed as growth inhibition at 10 uM by NCI protocol relative to control; format: functional; settings: read-out: GI
Procedure, shortened: (§1)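 Run by NCI as a single-dose screen at 10 μM across the sixty-cell-line panel, which covers nine human tumour tissue types. The read-out is percent growth inhibition of treated cells relative to untreated cells.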

[2] = system: TK-10; test: Cytotoxicity against human TK-10 assessed as growth inhibition at 10 uM by NCI protocol relative to control; format: functional; settings: read-out: GI
Procedure, shortened: (§2)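 Run by the NCI under its standard protocol: one dose of 10 μM against a sixty-line panel from nine human tumour tissues. Result given as percent growth inhibition of treated cells relative to untreated cells.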

[3] = system: T47D; test: Cytotoxicity against human T47D cells assessed as reduction in cell viability after 3 hrs by MTT assay
[4] = system: LOX IMVI; test: Cytotoxicity against human LOX IMVI assessed as growth inhibition at 10 uM by NCI protocol relative to control; format: functional; settings: read-out: GI; procedure, shortened: as §1
[5] = system: EKVX; test: Cytotoxicity against human EKVX assessed as growth inhibition at 10 uM by NCI protocol relative to control; format: functional; settings: read-out: GI; procedure, shortened: as §1
[6] = system: UO-31; test: Cytotoxicity against human UO31 assessed as growth inhibition at 10 uM by NCI protocol relative to control; format: functional; settings: read-out: GI; procedure, shortened: as §2
[7] = system: SK-MEL-5; test: Cytotoxicity against human SK-MEL-5 assessed as growth inhibition at 10 uM by NCI protocol relative to control; format: functional; settings: read-out: GI; procedure, shortened: as §1
[8] = system: NCI/ADR-RES; test: Cytotoxicity against human NCl/ADR-RES assessed as growth inhibition at 10 uM by NCI protocol relative to control; format: functional; settings: read-out: GI; procedure, shortened: as §1
[9] = system: PC-3; test: Cytotoxicity against human PC3 assessed as growth inhibition at 10 uM by NCI protocol relative to control; format: functional; settings: read-out: GI; procedure, shortened: as §1
[10] = system: MDA-MB-435; test: Cytotoxicity against human MDA-MB-435 assessed as growth inhibition at 10 uM by NCI protocol relative to control; format: functional, cell-based; procedure, shortened: as §1
[11] = system: A549; test: Cytotoxicity against human A549 assessed as growth inhibition at 10 uM by NCI protocol relative to control; format: functional; settings: read-out: GI; procedure, shortened: as §1
[12] = system: HT-29; test: Cytotoxicity against human HT29 assessed as growth inhibition at 10 uM by NCI protocol relative to control; format: functional; settings: read-out: GI; procedure, shortened: as §1
[13] = system: NCI-H226; test: Cytotoxicity against human NCI-H226 assessed as growth inhibition at 10 uM by NCI protocol relative to control; format: functional; settings: read-out: GI; procedure, shortened: as §1
[14] = system: BT-549; test: Cytotoxicity against human BT-549 assessed as growth inhibition at 10 uM by NCI protocol relative to control; format: functional; settings: read-out: GI; procedure, shortened: as §1
[15] = system: SF-268; test: Cytotoxicity against human SF-268 assessed as growth inhibition at 10 uM by NCI protocol relative to control; format: functional; settings: read-out: GI; procedure, shortened: as §1
[16] = system: K562; test: Cytotoxicity against human K-562 assessed as growth inhibition at 10 uM by NCI protocol relative to control; format: functional; settings: read-out: GI; procedure, shortened: as §1
[17] = system: CCRF-CEM; test: Cytotoxicity against human CCRF-CEM assessed as growth inhibition at 10 uM by NCI protocol relative to control; format: functional; settings: read-out: GI; procedure, shortened: as §1
[18] = system: SF-295; test: Cytotoxicity against human SF-295 assessed as growth inhibition at 10 uM by NCI protocol relative to control; format: functional; settings: read-out: GI; procedure, shortened: as §1
[19] = system: NCI-H23; test: Cytotoxicity against human NCI-H23 assessed as growth inhibition at 10 uM by NCI protocol relative to control; format: functional; settings: read-out: GI; procedure, shortened: as §1
[20] = system: 786-0; test: Cytotoxicity against human 786-0 assessed as growth inhibition at 10 uM by NCI protocol relative to control; format: functional; settings: read-out: GI; procedure, shortened: as §1
[21] = system: SNB-75; test: Cytotoxicity against human SNB-75 assessed as growth inhibition at 10 uM by NCI protocol relative to control; format: functional; settings: read-out: GI; procedure, shortened: as §2
[22] = system: RPMI-8226; test: Cytotoxicity against human RPMI-8226 assessed as growth inhibition at 10 uM by NCI protocol relative to control; format: functional; settings: read-out: GI; procedure, shortened: as §1
[23] = system: OVCAR-8; test: Cytotoxicity against human OVCAR-8 assessed as growth inhibition at 10 uM by NCI protocol relative to control; format: functional; settings: read-out: GI; procedure, shortened: as §1
[24] = system: A498; test: Cytotoxicity against human A498 assessed as growth inhibition at 10 uM by NCI protocol relative to control; format: functional; settings: read-out: GI; procedure, shortened: as §1
[25] = system: MOLT-4; test: Cytotoxicity against human MOLT-4 assessed as growth inhibition at 10 uM by NCI protocol relative to control; format: functional; settings: read-out: GI; procedure, shortened: as §1
[26] = system: MDA-MB-231; test: Cytotoxicity against human MDA-MB-231 assessed as growth inhibition at 10 uM by NCI protocol relative to control; format: functional; settings: read-out: GI; procedure, shortened: as §1
[27] = system: OVCAR-3; test: Cytotoxicity against human OVCAR-3 assessed as growth inhibition at 10 uM by NCI protocol relative to control; format: functional; settings: read-out: GI; procedure, shortened: as §1
[28] = system: OVCAR-4; test: Cytotoxicity against human OVCAR-4 assessed as growth inhibition at 10 uM by NCI protocol relative to control; format: functional; settings: read-out: GI; procedure, shortened: as §1
[29] = system: DU-145; test: Cytotoxicity against human DU-145 assessed as growth inhibition at 10 uM by NCI protocol relative to control; format: functional; settings: read-out: GI; procedure, shortened: as §1
[30] = system: UACC-257; test: Cytotoxicity against human UACC-257 assessed as growth inhibition at 10 uM by NCI protocol relative to control; format: functional; settings: read-out: GI; procedure, shortened: as §2
[31] = system: MCF7; test: Cytotoxicity against human MCF7 assessed as growth inhibition at 10 uM by NCI protocol relative to control; format: functional; settings: read-out: GI; procedure, shortened: as §1
[32] = system: SR; test: Cytotoxicity against human SR assessed as growth inhibition at 10 uM by NCI protocol relative to control; format: functional; settings: read-out: GI; procedure, shortened: as §2
[33] = system: SK-MEL-28; test: Cytotoxicity against human SK-MEL-28 assessed as growth inhibition at 10 uM by NCI protocol relative to control; format: functional; settings: read-out: GI; procedure, shortened: as §1
[34] = system: SK-OV-3; test: Cytotoxicity against human SK-OV-3 assessed as growth inhibition at 10 uM by NCI protocol relative to control; format: functional; settings: read-out: GI; procedure, shortened: as §1
[35] = system: SW-620; test: Cytotoxicity against human SW-620 assessed as growth inhibition at 10 uM by NCI protocol relative to control; format: functional; settings: read-out: GI; procedure, shortened: as §2
[36] = system: IGROV-1; test: Cytotoxicity against human IGROVI assessed as growth inhibition at 10 uM by NCI protocol relative to control; format: functional; settings: read-out: GI; procedure, shortened: as §1
[37] = system: HOP-92; test: Cytotoxicity against human HOP-92 assessed as growth inhibition at 10 uM by NCI protocol relative to control; format: functional; procedure, shortened: as §1
[38] = system: NCI-H522; test: Cytotoxicity against human NCI-H522 assessed as growth inhibition at 10 uM by NCI protocol relative to control; format: functional; settings: read-out: GI; procedure, shortened: as §1
[39] = system: SF-539; test: Cytotoxicity against human […] assessed as growth inhibition at 10 uM by NCI protocol relative to control; format: functional; settings: read-out: GI; procedure, shortened: as §1
[40] = system: KM12; test: Cytotoxicity against human KM12 assessed as growth inhibition at 10 uM by NCI protocol relative to control; format: functional; settings: read-out: GI; procedure, shortened: as §1
[41] = system: HL-60; test: Cytotoxicity against human HL60 assessed as growth inhibition at 10 uM by NCI protocol relative to control; format: functional; settings: read-out: GI; procedure, shortened: as §1
[42] = system: NCI-H460; test: Cytotoxicity against human NCI-H460 assessed as growth inhibition at 10 uM by NCI protocol relative to control; format: functional; settings: read-out: GI; procedure, shortened: as §1
[43] = system: SK-MEL-2; test: Cytotoxicity against human SK-MEL-2 assessed as growth inhibition at 10 uM by NCI protocol relative to control; format: functional; settings: read-out: GI; procedure, shortened: as §1
[44] = system: HCT-15; test: Cytotoxicity against human HCT-15 assessed as growth inhibition at 10 uM by NCI protocol relative to control; format: functional; settings: read-out: GI; procedure, shortened: as §1

O=C(CN1CCN(c2cc(=O)n(-c3ccccc3)c3ccccc23)CC1)Nc1nc(-c2ccc(Cl)cc2)cs1
inhibition of growth at 10 µM [1]: 64.2% | inhibition of growth at 10 µM [2]: 37.6% | IC50 [3]: 30.2 µM | inhibition of growth at 10 µM [4]: 41.6% | inhibition of growth at 10 µM [5]: 57.3% | inhibition of growth at 10 µM [6]: 70.5% | inhibition of growth at 10 µM [7]: 94.9% | inhibition of growth at 10 µM [8]: 45.1% | inhibition of growth at 10 µM [9]: 65% | growth inhibition (GI) [10]: inactive | inhibition of growth at 10 µM [11]: 47.4% | inhibition of growth at 10 µM [12]: 36.2% | inhibition of growth at 10 µM [13]: 52.6% | inhibition of growth at 10 µM [14]: 53.5% | inhibition of growth at 10 µM [15]: 45.5% | inhibition of growth at 10 µM [16]: 75.8% | inhibition of growth at 10 µM [17]: 49.3% | inhibition of growth at 10 µM [18]: 37.4% | inhibition of growth at 10 µM [19]: 50.2% | inhibition of growth at 10 µM [20]: 32.4% | inhibition of growth at 10 µM [21]: 32.5% | inhibition of growth at 10 µM [22]: 63.3% | inhibition of growth at 10 µM [23]: 40.6% | inhibition of growth at 10 µM [24]: 59.2% | inhibition of growth at 10 µM [25]: 71% | inhibition of growth at 10 µM [26]: 25.3% | inhibition of growth at 10 µM [27]: 32.9% | inhibition of growth at 10 µM [28]: 80.3% | inhibition of growth at 10 µM [29]: 38.4% | inhibition of growth at 10 µM [30]: 72% | inhibition of growth at 10 µM [31]: 79.9% | inhibition of growth at 10 µM [32]: 43.2% | inhibition of growth at 10 µM [33]: 30.8% | inhibition of growth at 10 µM [34]: 28.6% | inhibition of growth at 10 µM [35]: 25.7% | inhibition of growth at 10 µM [36]: 34.5% | growth inhibition (GI) [37]: inactive | inhibition of growth at 10 µM [38]: 43.7% | inhibition of growth at 10 µM [39]: 23.9% | inhibition of growth at 10 µM [40]: 35.3% | inhibition of growth at 10 µM [41]: 73.8% | inhibition of growth at 10 µM [42]: 45.2% | inhibition of growth at 10 µM [43]: 24.4% | inhibition of growth at 10 µM [44]: 60.3%
